According to ChEMBL document CHEMBL4033794, “Discovery of Trifluoromethyl Glycol Carbamates as Potent and Selective Covalent Monoacylglycerol Lipase (MAGL) Inhibitors for Treatment of Neuroinflammation” (J Med Chem, 2018):
Converted amounts (≈) assume the structure as drawn. The source made the active and inactive calls. No cut-off for these calls is given here.

Key:
CYP2C9 = CYP2C9 (Homo sapiens, UniProt P11712); assay: Inhibition of CYP2C9 (unknown origin) at 3 uM; assay type: ADME
Summary of the method: (§1)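 Competitive inhibition screen of CYP3A4, 2D6, 2C9, 2C8 and 1A2 using isoform-relevant probe substrates, compound at 3 μM.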

[1] = Plasma clearance in Wistar Hannover rat at 1 mg/kg, iv administered as bolus dose via jugular vein cannula measured up to 24 hrs post dose by HPLC-MS/MS analysis; assay type: ADME, organism-based
Summary of the method: (§2)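 Rats (n = 2) given 1 mg/kg IV bolus via jugular vein cannula, solution in 3% DMA/10% Solutol HS15/10% Miglyol/77% of 20% SBECD in water, 1 mL/kg. Carotid cannula blood pre-dose and 0.083–24 h; plasma by HPLC-MS/MS; non-compartmental analysis.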

[2] = Half life in Wistar Hannover rat at 1 mg/kg, iv administered as bolus dose via jugular vein cannula measured up to 24 hrs post dose by HPLC-MS/MS analysis; assay type: ADME, organism-based; settings: in vivo; summary of the method: as §2
Cannabinoid receptor 1 [3] = biological target: T1, Cannabinoid receptor 1 (Homo sapiens, UniProt P21554); assay: Agonist activity at human CB1 receptor expressed in CHOK1 cells assessed as […] after 20 mins by HTRF assay; assay type: functional, cell-based
T1 sequence (P21554 whole entry): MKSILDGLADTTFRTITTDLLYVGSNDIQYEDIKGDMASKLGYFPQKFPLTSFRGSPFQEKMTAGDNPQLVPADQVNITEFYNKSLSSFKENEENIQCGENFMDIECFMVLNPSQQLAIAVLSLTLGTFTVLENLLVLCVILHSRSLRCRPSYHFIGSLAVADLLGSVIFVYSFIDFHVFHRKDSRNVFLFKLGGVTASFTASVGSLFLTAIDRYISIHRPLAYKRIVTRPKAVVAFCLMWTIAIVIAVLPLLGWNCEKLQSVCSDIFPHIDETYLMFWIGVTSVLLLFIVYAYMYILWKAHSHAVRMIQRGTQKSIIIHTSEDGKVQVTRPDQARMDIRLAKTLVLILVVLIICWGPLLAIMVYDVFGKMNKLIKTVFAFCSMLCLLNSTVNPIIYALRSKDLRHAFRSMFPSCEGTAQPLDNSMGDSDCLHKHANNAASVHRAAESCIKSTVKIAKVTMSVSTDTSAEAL

Mus musculus [4] = assay: Anti-inflammatory activity in C57BL6J mouse assessed as reduction in LPS-induced PGE2 levels in brain at 1 mg/kg, sc administered 30 mins after LPS challenge measured at 4 hrs post LPS challenge by LC-MS/MS analysis; assay type: functional, organism-based
Summary of the method: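 Mice given LPS 20 mg/kg IP or saline, then 1 mg/kg SC compound or vehicle 30 min later; brains collected 4 h post-LPS, homogenized in pH 2.0 PMSF/NH4OAc buffer, spiked with d4-PGE2 internal standard, acetonitrile-extracted, and PGE2 quantified by LC-MS/MS.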

[5] = Volume of distribution in Beagle dog at 1 mg/kg, iv administered via cephalic vein measured up to 24 hrs post dose by HPLC-MS/MS analysis; assay type: ADME, organism-based, Canis lupus familiaris; settings: in vivo
Summary of the method: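 Fasted male beagles (n = 2), fed ~4 h post-dose, given 1 mg/kg IV bolus via cephalic vein in 3% DMA/10% Solutol HS15/10% Miglyol/77% of 20% SBECD, 0.5 mL/kg. Jugular blood pre-dose and 0.083–24 h; plasma HPLC-MS/MS; non-compartmental analysis.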

[6] = Intrinsic clearance in human liver microsomes; assay type: ADME, microsome; settings: read-out: CLH
Summary of the method: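 Substrate depletion in human liver microsomes; intrinsic clearance scaled to mL/min/kg.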

[7] = Drug metabolism in human hepatocytes assessed as glucuronide conjugate formation; assay type: ADME, cell-based, Hepatocyte
[8] = Ratio of AUClast in C57BL6J mouse brain to plasma at 1 mg/kg, sc measured up to 24 hrs post dose by HPLC-MS/MS analysis; settings: brain and plasma
Mus musculus [9] = organism: Mus musculus; settings: C57BL6J, 1 mg/kg
Mus musculus [10] = assay: Anti-inflammatory activity in C57BL6J mouse assessed as reduction in LPS-induced TNFalpha levels in brain at 1 mg/kg, sc administered 30 mins after LPS challenge measured at 4 hrs post LPS challenge; assay type: functional, organism-based
Summary of the method: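 LPS 20 mg/kg IP or saline, then 1 mg/kg SC compound or vehicle at 30 min; hemi-brains taken at 4 h, homogenized in PBS with protease inhibitors, spun 100,000 rcf 45 min at 4°C; IL-1β and TNFα measured by Meso Scale electrochemiluminescence panel, with protein measured by BCA.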

[11] = Unbound fraction in C57BL6J mouse brain at 1 mg/kg, sc measured up to 24 hrs post dose by HPLC-MS/MS analysis; assay type: ADME, organism-based
[12] = Ratio of unbound AUClast in C57BL6J mouse brain to plasma at 1 mg/kg, sc measured up to 24 hrs post dose by HPLC-MS/MS analysis; settings: brain and plasma
[13] = Cmax in C57BL6J mouse brain at 1 mg/kg, sc up to 24 hrs post dose; assay type: ADME, organism-based; parameters: dose 1 mg/kg, route subcutaneous
Mus musculus [14] = organism: Mus musculus; settings: C57BL6J, 1 mg/kg; remark: listed apart in the source
[15] = Intrinsic clearance in human hepatocytes; assay type: ADME, cell-based, Hepatocyte; settings: read-out: CLH
Summary of the method: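 Substrate depletion in cryopreserved human hepatocytes; scaled intrinsic clearance in mL/min/kg.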

Mus musculus [16] = assay: Time at which unbound brain concentration stays above in vitro MAGL IC50 in C57BL6J mouse at 1 mg/kg, sc up to 24 hrs post dose
Summary of the method: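 Male C57BL6J mice dosed 1 mg/kg SC in DMSO:Cremophor:saline 5:5:90, 10 mL/kg; plasma and brain taken at 0.5, 1, 2, 4, 8, 12, 24 h. Drug measured in plasma and cerebellum; 2-AG and arachidonic acid in brain hemisphere, compared with vehicle-treated mice.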

[17] = Apprent permeability in RRCK cells; assay type: ADME, cell-based, Canis lupus familiaris, MDCKII-LE; settings: dog, MDCK
Cannabinoid receptor 1 [18] = biological target: T1, Cannabinoid receptor 1; assay: Displacement of [3H]CP55940 from human CB1 receptor expressed in CHOK1 cell membranes at 10 uM after 120 mins by scintillation counting method
[19] = Volume of distribution in non-human primate at 1 mg/kg, iv administered via cephalic vein measured up to 24 hrs post dose by HPLC-MS/MS analysis; assay type: ADME, organism-based, Macaca mulatta; settings: rhesus monkey, in vivo
Summary of the method: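 Fasted male non-human primates (n = 2), fed ~1 h post-dose; 1 mg/kg IV bolus via saphenous or cephalic vein in 3% DMA/10% Solutol HS15/10% Miglyol/77% of 20% SBECD, 0.5 mL/kg. Femoral blood pre-dose and 0.083–24 h; plasma HPLC-MS/MS; non-compartmental analysis.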

[20] = Kinetic solubility of the compound at pH 7.4; assay type: physicochemical; settings: buffer, read-out: Kinetic_solubility
Mus musculus [21] = assay: Anti-inflammatory activity in C57BL6J mouse assessed as reduction in LPS-induced IL-1beta levels in brain at 1 mg/kg, sc administered 30 mins after LPS challenge measured at 4 hrs post LPS challenge; assay type: functional, organism-based
[22] = Lipophilicity, log D of the compound by HPLC analysis; assay type: physicochemical
Summary of the method: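 LogD determined by an HPLC-based (eLogD) method.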

CYP1A2 = biological target: T2, CYP1A2 (Homo sapiens, UniProt P05177); assay: Inhibition of CYP1A2 (unknown origin) at 3 uM; assay type: ADME; summary of the method: as §1
T2 sequence (P05177 whole entry): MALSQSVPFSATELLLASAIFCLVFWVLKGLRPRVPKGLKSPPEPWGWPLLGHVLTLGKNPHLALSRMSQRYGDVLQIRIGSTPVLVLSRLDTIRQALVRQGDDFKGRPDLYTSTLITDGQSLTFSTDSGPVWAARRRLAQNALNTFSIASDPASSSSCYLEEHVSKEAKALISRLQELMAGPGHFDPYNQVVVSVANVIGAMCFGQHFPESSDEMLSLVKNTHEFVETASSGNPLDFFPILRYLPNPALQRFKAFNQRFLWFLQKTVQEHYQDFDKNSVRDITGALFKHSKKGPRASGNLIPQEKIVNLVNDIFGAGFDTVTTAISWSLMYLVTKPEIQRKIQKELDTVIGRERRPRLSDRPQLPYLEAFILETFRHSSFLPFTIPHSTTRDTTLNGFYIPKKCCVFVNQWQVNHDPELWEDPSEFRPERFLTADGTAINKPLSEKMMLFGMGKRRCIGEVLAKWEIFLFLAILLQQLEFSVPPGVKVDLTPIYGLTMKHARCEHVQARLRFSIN

Sequence of CYP2C9 (P11712 whole entry, canonical isoform): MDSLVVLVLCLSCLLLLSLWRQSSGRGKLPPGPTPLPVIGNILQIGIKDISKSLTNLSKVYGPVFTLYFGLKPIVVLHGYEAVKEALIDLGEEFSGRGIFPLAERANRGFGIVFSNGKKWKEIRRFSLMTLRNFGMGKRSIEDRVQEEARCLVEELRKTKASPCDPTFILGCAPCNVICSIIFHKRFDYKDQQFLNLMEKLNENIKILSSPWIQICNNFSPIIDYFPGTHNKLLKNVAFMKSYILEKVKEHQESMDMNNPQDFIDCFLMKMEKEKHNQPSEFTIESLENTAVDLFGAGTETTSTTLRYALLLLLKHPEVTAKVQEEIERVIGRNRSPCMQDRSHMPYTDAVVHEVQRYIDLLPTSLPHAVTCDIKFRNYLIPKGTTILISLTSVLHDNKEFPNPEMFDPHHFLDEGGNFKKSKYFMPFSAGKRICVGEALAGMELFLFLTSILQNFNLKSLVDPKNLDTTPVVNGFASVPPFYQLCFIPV

Work on `O=C(O[C@H](CO)C(F)(F)F)N1C[C@@H]2[C@H](C1)[C@H]2c1ccn(-c2ccc(F)cc2)n1` yielded an inhibition at 3 µM (CYP2C9) of less than 10%, a clearance [1] of 61 mL/min/kg and a half-life [2] of 1.3 h. The EC50 (Cannabinoid receptor 1 [3]) was 1500 nM, the Activity (Mus musculus [4]) was “Active” and the Vd [5] was 1.6 L/kg. For the same compound, the CLint scaled [6] was less than 8 mL/min/kg, the Drug metabolism [7] was “Metabolite_Detected” and the Kp at 24 h [8] was 2.4. The inhibition (Mus musculus [9]) was “Active”, the Activity (Mus musculus [10]) was “Active” and the fraction unbound at 24 h [11] was 0.00775. The Kp uu at 24 h [12] was 1.4, the Cmax [13] was greater than 1000 nM and the inhibition (Mus musculus [14]) was “Active”. It also gave a CLint scaled [15] of 52 mL/min/kg, a Time (Mus musculus [16]) of 2 h and a Papp [17] of 21 ×10⁻⁶ cm/s. The inhibition (Cannabinoid receptor 1 [18]) was “inactive”, the Vd [19] was 1.5 L/kg and the solubility kinetic [20] was 115 µM (≈ 45.9 µg/mL). For the same compound, the Activity (Mus musculus [21]) was “Active”, the logD [22] was 3.8 and the inhibition at 3 µM (CYP1A2) was less than 10%.
